GalR3 antagonist: antagonists of human GalR3; HEK293 GalR3-CNG cAMP membrane potential fluorescence; galR3 body fused to GalR1 C-terminus; O60755; hit rate 0.44% among 360,000; AID 651719; inhibition, % at 3 µM;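 active = inhibition above the screen-wide average plus 3 SD, cut at about 13% in these data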;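 also: forskolin and galanin both at EC90 stimulate the cells; cAMP rise reported by CNG channel membrane potential dye signal; 0% = forskolin plus galanin with DMSO and 100% = forskolin alone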
Target sequence (O60755 1-299 limits assumed): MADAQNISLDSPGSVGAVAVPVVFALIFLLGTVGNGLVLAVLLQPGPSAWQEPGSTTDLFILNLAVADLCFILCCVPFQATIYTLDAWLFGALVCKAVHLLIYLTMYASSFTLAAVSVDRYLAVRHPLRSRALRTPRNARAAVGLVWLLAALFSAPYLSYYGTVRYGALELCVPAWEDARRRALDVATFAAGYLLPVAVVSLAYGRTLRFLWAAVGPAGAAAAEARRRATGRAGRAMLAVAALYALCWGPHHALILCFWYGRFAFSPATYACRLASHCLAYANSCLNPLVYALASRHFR
CHO parental Ca: counter-screen for OX1R antagonists: effect in parental CHO cells; parental CHO-K1, ATP-induced calcium, Fluo-8 fluorescence; hit rate 0.63% among 330,000; AID 463079; inhibition, % at 5.6 µM;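 active = inhibition above that plate's mean sample inhibition plus 3 SD, cut at about 26% in these data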;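 also: 0% = ATP-challenged DMSO wells and 100% = DMSO wells without ATP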
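Measured by: calcium-sensitive Fluo-8 fluorescence / Test system: CHO parental line / Controls: ATP-challenged DMSO wells low, unchallenged DMSO wells high / Measure: % inhibition / Compound: single nominal dose of 5.6 µM per compound / Replicates: single well per compound, no replicates / Reagent: ATP as calcium-mobilizing challenge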
OX1R antag-1: blocks the human orexin 1 receptor; OX1R-expressing cells, FRET antagonist read-out; inhibition, % at 6.6 µM; hit rate 1.8% among 330,000; AID 485270; in the data active = inhibition mostly above about 38%, no sharp cut-off; inactive = mostly below about 40%;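 also: 0% = agonist challenge alone and 100% = reference antagonist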
OX1R antag-2: blocks the human orexin 1 receptor. CHO/OX1R cells, Fluo-8 calcium fluorescence, orexin A. inhibition, % at 5 µM. hit rate 0.43% among 330,000. AID 434989;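 active = inhibition above its plate's threshold, mean inhibition of all tested compounds on the plate plus 3 SD, cut at about 37% in these data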;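 also: 0% = orexin A challenge wells and 100% = SB-334867-A antagonist wells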
GPR7 antag: blocks human GPR7 receptor signaling; inhibition, % at 4.4 µM; P48145; hit rate 1.1% among 290,000; GPR7-expressing cells, fluorescence antagonist assay; in the data active = inhibition above about 16%, passing the limit was not always enough;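 also: cells stimulated with the agonist NPW; 0% = agonist with vehicle and 100% = vehicle without agonist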
Target sequence (P48145 whole entry, looked up): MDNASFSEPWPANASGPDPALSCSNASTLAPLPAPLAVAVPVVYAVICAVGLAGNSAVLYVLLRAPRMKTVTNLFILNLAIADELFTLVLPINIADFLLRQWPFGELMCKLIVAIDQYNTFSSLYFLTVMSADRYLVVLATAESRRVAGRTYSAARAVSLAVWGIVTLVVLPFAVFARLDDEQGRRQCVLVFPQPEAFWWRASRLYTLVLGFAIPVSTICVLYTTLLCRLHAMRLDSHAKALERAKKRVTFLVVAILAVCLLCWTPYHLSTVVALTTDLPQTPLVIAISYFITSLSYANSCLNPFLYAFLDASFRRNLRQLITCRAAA
* hit, by the source's call; / = no result given. An excerpt weighted towards active compounds, which were near 3.1% of everything screened.

SMILES	GalR3 antagonist	CHO parental Ca	OX1R antag-1	OX1R antag-2	GPR7 antag
Cc1cc(O)cc(=O)n1-c1ccc(Cl)c(C(F)(F)F)c1	-0.8	/	/	/	/
O=C(CCCN1C(=O)/C(=C/c2ccc3c(c2)OCO3)SC1=S)Nc1cccc(C(=O)O)c1	-2.3	-16.9	54.3*	6.7	12.0
CCN(CC)c1ccc2c(c1)CCCN2	/	-3.9	85.1*	-21.9	-5.1
CN(C)c1cccc(F)c1C(=O)NC(=O)Nc1ccc(Cl)cc1	-0.1	/	/	/	/
Nc1cccc(Oc2ccc3c(c2)C(=O)N(CCO)C3=O)c1	-1.3	/	/	/	/
N#Cc1ccc(OCC(=O)OCC(=O)Nc2sccc2C(N)=O)cc1	-5.9	5.6	6.3	16.5	/
CCCCCCC[C@@H](C/C=C/CCC(=O)N(C)C/C(=C/Cl)C/C(=C\C(=O)N1C[C@H](O)CC1=O)OC)OC	-6.1	41.2*	12.6	1.8	/
CC(C)[C@H](NC(=O)CC1CCCC1)C(=O)N1CCC[C@H]1C(=O)NCc1ccccc1	-7.3	/	/	/	/
CC(/C=N/NC(=O)c1ccc(Br)cc1)=C\c1ccccc1	-4.4	65.9*	9.1	0.8	-9.3
Cc1ccc(N=Nc2ccc(O)c3ncccc23)cc1C	-2.8	8.7	3.4	2.2	-1.4
CC1(C(=O)Nc2ccc(Cl)c(Cl)c2)CCN1Cc1ccccc1OC(F)F (centres undefined)	-2.5	/	/	/	/
COCCCNC(=O)N1c2ccccc2Sc2ccccc21	-7.3	-10.2	-0.7	-10.3	-12.2
CN(C(=O)COC(=O)CSc1ccc(C(N)=O)cc1[N+](=O)[O-])C1CCCCC1	-6.3	-2.2	47.1*	-13.4	/
COc1cc2c(C#CCCO)c(-c3ccc(C#N)cc3)oc(=O)c2cc1OC	-4.0	-14.8	1.8	-27.6	/
Nc1nn(-c2ccccc2)c(N)c1N=Nc1ccc2c(c1)OCO2	-5.6	-10.4	11.9	-7.5	23.6*
Cc1ccc2nc(CSc3nnc4ccccn34)cc(=O)n2c1	-3.9	-10.3	25.0	-13.1	17.1*
O=C(NC1CCCCC1)C(c1ccccc1)N(Cc1ccco1)C(=O)c1csnn1 (centres undefined)	-7.5	-4.6	45.6	-48.1	12.9
COC(=O)CC1C(=O)NCCN1C(=O)c1cc(OC)c(OC)cc1OC (centres undefined)	-5.3	29.8*	-6.3	-14.6	2.9
CC/C(=N\Nc1ccc([N+](=O)[O-])cc1)c1ccccc1	/	-5.0	53.0*	-37.3	-14.8
COc1ccc(CCNc2nc(-c3ccc(O)cc3)cs2)cc1OC	-4.5	58.1*	32.1*	61.0*	-13.3
Cc1ccc(S(=O)(=O)N2C[C@H]3n4c(=O)ccc(=O)n4C[C@H](OC(=O)NCC4CCCCC4)[C@@]3(O)C2)cc1	-8.4	/	/	/	/
Cc1cc(-c2nc3ccccc3o2)c2ccccc2n1	-4.5	-33.9	45.4*	-20.4	-9.0
O=C1c2ccc3c4c(ccc(c24)C(=O)N1Cc1cccnc1)C(=O)N(Cc1cccnc1)C3=O	/	/	/	/	-6.6
OCCN1CN(c2ccccc2)C(=S)N(c2ccccc2)C1	-6.2	/	/	/	/
COc1cc(C(C)=O)ccc1OCC(=O)Nc1ccc(C)c(S(=O)(=O)N2CCCCCC2)c1	-5.3	32.5*	29.0	53.4*	/
SMILES	GalR3 antagonist	CHO parental Ca	OX1R antag-1	OX1R antag-2	GPR7 antag
CCOC(=O)N1CCN(C(=O)C[C@H]2C[C@@]3(C(=O)OC)C(=C[C@H](COCc4ccccc4)O[C@@H]3C)N(CCC3=CCCCC3)C2=O)CC1	-3.9	/	/	/	/
CCN(CC(=O)Nc1ccc(NC(C)=O)cc1)C(=O)C1(c2ccc(Cl)cc2)CCC1	-5.1	/	/	/	/
COc1ccc(S(=O)(=O)N(C(=O)c2ccco2)c2cc3sc(=O)oc3c3ccccc23)cc1	3.2	66.0*	2.4	59.5*	-11.1
C[C@H]1CN(S(=O)(=O)C(C)(C)C)[C@@H](CCO)/C1=C\c1ccccc1	-6.3	/	/	/	/
Cc1ccc(OCCOC(=O)C2CCN(S(=O)(=O)c3ccc(C)c(C)c3)CC2)cc1	-2.5	29.1*	16.4	-4.6	/
CC1(C)CC1C(=O)Nc1ccc([N+](=O)[O-])cc1Br (centres undefined)	-9.6	-9.4	23.8	-12.4	-13.1
O=C(NC1CCCC1)[C@@H]1CCCN1C(=O)[C@@H](NS(=O)(=O)c1ccc(F)cc1F)c1ccccc1	-5.7	/	/	/	/
O=C(CNC(=O)c1cc(Cl)cc([N+](=O)[O-])c1)NC1CC1	-2.6	-5.2	47.8*	-0.4	/
CCN(CC(=O)Nc1c(F)cccc1F)C(=O)CCc1nc2sc3c(c2c(=O)[nH]1)CCCC3	-1.5	-2.8	67.2*	-5.3	/
Cc1ccnc(NC(=O)COc2ccc(Cl)cc2)n1	-4.4	-13.5	9.9	5.0	19.4*
Cc1ccc(O)c(N=CC2=C(O)c3ccccc3C2=O)c1	-0.8	-33.8	64.5	-9.1	-5.2
c1csc(-c2nc(-c3ccc(-c4ccon4)s3)no2)c1	-0.6	-9.2	39.5*	28.1	-8.0
Cc1cccn2c(=O)c3cc(C(=O)NCCN4CCOCC4)c(=N)n(CCCN4CCOCC4)c3nc12	-7.5	-8.5	52.1*	-9.9	-21.4
Cc1cccc2cc(C#N)c(NCCNS(=O)(=O)c3ccccc3)nc12	2.3	-16.4	58.0*	17.6	4.3
CC1(Oc2ccc(-n3ccnc3)cc2)CCN(Cc2cccn2-c2nccs2)C1 (centres undefined)	-6.4	/	/	/	/
CN1OC[C@@H]2CN[C@H](c3ccc(N4CCCCC4)cc3)C[C@@H]21	-2.3	/	/	/	/
Cc1cc(NC(=O)CCC(=O)N(Cc2ccco2)C(C(=O)NC2CCCC2)c2ccc(F)cc2)no1 (centres undefined)	-6.7	-25.6	46.9*	-17.8	11.4
CCOC(=O)C1CCCN(c2cc(NCCCO)c([N+](=O)[O-])c3nonc23)C1 (centres undefined)	0.0	-6.4	72.7*	-30.4	-4.1
Cc1ccsc1C(=O)N1CCCC(C)(C(=O)O)C1 (centres undefined)	-8.1	/	/	/	/
CCc1cccc2c(C(=O)Cn3nnc(-c4ccc(OC)c(OC)c4)n3)c[nH]c12	-1.9	41.9*	45.4*	68.9*	-2.3
O=C(N/C(=C\c1ccc([N+](=O)[O-])cc1)C(=O)N1CCCCC1)c1ccc(Br)o1	5.2	8.6	23.9	-25.5	3.0
c1cncc(C2SCCCS2)c1	-3.8	/	/	/	/
CCCNC(=O)N(C)C[C@H]1Oc2ncc(C#CCc3ccccc3)cc2C(=O)N([C@H](C)CO)C[C@H]1C	-4.7	/	/	/	/
CC1C/C(=C/c2cccn2C)C(=O)/C(=C/c2cccn2C)C1 (centres undefined)	-1.8	82.7*	0.3	110.9*	-2.3
COCCn1cnnc1SCC(=O)Nc1cccc(S(=O)(=O)N2CCCCCC2)c1	-1.2	-6.7	19.3	-14.7	20.0*
SMILES	GalR3 antagonist	CHO parental Ca	OX1R antag-1	OX1R antag-2	GPR7 antag
C#CCNC(=O)C[C@H]1C[C@@]2(C(=O)OC)C(=C[C@H](C(C)C)O[C@@H]2C2CC2)N(Cc2ccccc2)C1=O	-5.8	/	/	/	/
Cc1ccc(C)c(C(=O)COC(=O)c2n[nH]c3ccccc23)c1	-5.2	-16.2	35.7*	-14.1	/
COC(=O)c1cccc(S(=O)(=O)N(Cc2ccco2)Cc2cc3ccc(OC)cc3[nH]c2=O)c1	-4.2	-17.5	40.2*	15.4	-0.6
COc1ccc(C2Nc3ccccc3C(=O)N2Cc2ccco2)cc1CN1C(=O)c2ccccc2C1=O (centres undefined)	-3.9	-3.5	21.5	-8.7	9.8
COc1cccc(CNC(=O)[C@H]2CCCN2C(=O)[C@H]2CCCN2C(=O)c2ccc(C)c(C)c2)c1	-6.6	/	/	/	/
CN1CCN(c2ccc(Nc3ccnc4cc(Cl)ccc34)cc2)CC1	-13.0	-6.7	32.4	-15.4	-1.7
C=CCC1CCCCC1=C(C#N)c1ccccc1 (centres undefined)	-1.6	/	/	/	/
COC(=O)C(Cc1c[nH]c2ccccc12)NC(=O)c1cccs1 (centres undefined)	-4.4	-3.6	6.8	-15.8	-11.9
